“And” between values parts separate entries of the source, which are not always exact repeats. Equal values may be shown once. Read-outs that look alike come from different tables or passages of the source.
Key:
[1] = target: D2pol: polymerase domain of dengue 2 virus (Dengue virus type 2, UniProt P14340); assay: In vitro polymerase assay; assay type: biochemical; conditions: read-out: IC50 D2pol; polymerase activity
[2] = target: D2 NS5: full length DENV protein (Dengue virus type 2, UniProt P14340); assay: In vitro polymerase assay; assay type: biochemical, dengue 2 virus; conditions: read-out: IC50 D2 NS5, polymerase activity
[3] = target: ZIKV NS5: full length ZIKV protein (Zika virus, UniProt A0A024B7W1); assay: In vitro polymerase assay; assay type: biochemical; conditions: read-out: IC50 ZIKV NS5, polymerase activity
ZIKV NS5: full length ZIKV protein, sequence (A0A024B7W1 2521-3423 limits assumed): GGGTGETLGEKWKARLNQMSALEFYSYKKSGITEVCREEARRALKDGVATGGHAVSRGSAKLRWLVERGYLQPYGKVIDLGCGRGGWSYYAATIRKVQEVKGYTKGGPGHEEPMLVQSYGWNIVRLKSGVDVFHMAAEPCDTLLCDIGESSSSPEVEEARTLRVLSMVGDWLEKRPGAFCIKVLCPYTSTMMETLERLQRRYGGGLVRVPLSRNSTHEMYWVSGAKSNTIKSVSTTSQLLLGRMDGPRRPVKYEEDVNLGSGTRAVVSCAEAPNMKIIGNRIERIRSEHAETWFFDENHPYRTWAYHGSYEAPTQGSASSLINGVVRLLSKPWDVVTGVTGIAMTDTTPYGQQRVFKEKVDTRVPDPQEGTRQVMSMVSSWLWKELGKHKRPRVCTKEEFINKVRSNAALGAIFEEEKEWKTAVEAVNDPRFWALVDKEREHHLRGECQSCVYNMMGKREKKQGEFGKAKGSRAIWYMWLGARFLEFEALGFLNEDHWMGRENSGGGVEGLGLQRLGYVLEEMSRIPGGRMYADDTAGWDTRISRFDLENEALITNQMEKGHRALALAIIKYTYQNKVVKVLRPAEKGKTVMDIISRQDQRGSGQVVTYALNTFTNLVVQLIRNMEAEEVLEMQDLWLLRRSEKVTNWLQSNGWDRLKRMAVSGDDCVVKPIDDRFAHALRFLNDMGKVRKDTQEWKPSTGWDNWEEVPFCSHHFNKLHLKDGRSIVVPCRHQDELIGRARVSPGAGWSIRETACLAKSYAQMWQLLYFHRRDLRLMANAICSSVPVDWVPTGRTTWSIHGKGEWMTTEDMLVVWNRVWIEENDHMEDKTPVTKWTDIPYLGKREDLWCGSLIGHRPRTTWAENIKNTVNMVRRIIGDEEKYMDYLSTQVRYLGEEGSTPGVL

[4] = test system: DENV-2; conditions: read-out: IC50 DENV-2; cited from earlier work
[5] = test system: ZIKV; conditions: read-out: IC50 ZIKV; cited from earlier work
[6] = Cytotoxicity, CellTiter-Glo 2.0 luminescent cell viability assay; assay type: cell-based; conditions: human, Huh7 cells
[7] = ABTS radical decolorization assay; assay type: physicochemical; conditions: 10 μM-1 mM, 10 min; Fig. 2
How it was run: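 ABTS radical cation solution, diluted 1:100 in ethanol to an absorbance of 0.70 (±0.02) at 734 nm, serves as the control solution. Test compound or ascorbic acid reference, dissolved in DMSO at 10 μM, 50 μM, 0.1 mM, 0.2 mM, 0.5 mM or 1 mM, is added. A734 is read after exactly 10 min, and %scavenging = [(A0 − As)/A0] × 100, with the control run in each assay.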

[8] = Stability towards oxidative stress; assay type: physicochemical; conditions: 40 mM H2O2 in ethanol, argon atmosphere; data not shown
[9] = test system: PR8 H1N1; assay: Time-of-addition, In Cell Western of hemagglutinin; assay type: cell-based, Influenza A virus
[10] = test system: influenza A virus strains PR8 H1N1, pandemic 2009H1N1, avian Ulster H7N1; assay type: cell-based
[11] = test system: DENV; assay: In vitro resistance selection in Huh7 cells, NS3/NS5 population sequencing; assay type: cell-based, Dengue virus serotype 2 (New Guinea C)
[12] = test system: ZIKV; assay: as above; assay type: cell-based, Zika virus (H/PF/2013)
[13] = test system: DENV NS3 and NS5 proteins; assay type: cell-based, DENV-2; conditions: for expression of NS5 protein: 6i 50 μM (p ≤ 0.0001 at 16 h), Sofosbuvir 100 μM (from 12 h, p ≤ 0.01); for expression of NS3 protein: 6i 50 μM (p ≤ 0.05 at 12 h), Sofosbuvir 100 μM (from 12 h, p ≤ 0.05)
[14] = test system: Dengue, Zika, West Nile and Influenza A viruses; assay: Antiviral activity, range over the tested viruses; assay type: cell-based; conditions: read-out: IC50 (range over viruses)
[15] = test system: SARS-CoV-2; conditions: SARS-CoV-2, Calu-3; literature value in parenthesis; cited from earlier work
[16] = test system: DENV-2; assay: Plaque reduction assay; assay type: cell-based, Dengue virus serotype 2 (New Guinea C); conditions: Dengue virus, DENV2, read-out: DENV-2 IC50

With `Nc1ncnc2c1ncn2[C@@H]1O[C@H](COP(=O)(O)OP(=O)(O)OP(=O)(O)O)C[C@H]1O` [3'dATP] the IC50 [1] was 270 ± 30 nM, the IC50 [2] was 320 ± 50 nM and the IC50 [3] was 1000 ± 200 nM.
In the case of `Oc1cccc(Nc2nc(NCCOc3ccccc3)nc3[nH]cnc23)c1` [Compound 3], the IC50 [4] is given as 10 µM and the IC50 [5] is given as 16.7 µM.
`Fc1cccc(Nc2nc(NCCOc3ccccc3)nc3[nH]cnc23)c1` [Compound 6c, N6-(3-fluorophenyl)-N2-(2-phenoxyethyl)-9H-purine-2,6-diamine] gave a CC50 [6] greater than 200 µM.
For `CNc1nc(Nc2cccc(C(=O)OC)c2)c2nc[nH]c2n1` [Compound 6d, Methyl 3-((2-(methylamino)-9H-purin-6 yl)amino)benzoate], the CC50 [6] was greater than 200 µM.
Molecule `COC(=O)c1cccc(Nc2nc(NCCO)nc3[nH]cnc23)c1` [Compound 6e, Methyl 3-((2-((2-hydroxyethyl)amino)-9H-purin-6-yl)amino)benzoate] has a CC50 [6] greater than 200 µM.
`CNc1nc(Nc2cccc(C(F)(F)F)c2)c2nc[nH]c2n1` [Compound 6g, N2-methyl-N6-(3-(trifluoromethyl)phenyl)-9H-purine-2,6-diamine] showed a CC50 [6] greater than 200 µM.
For `FC(F)(F)c1cccc(Nc2nc(NCCOc3ccccc3)nc3[nH]cnc23)c1` [Compound 6i, N [2]-(2-phenoxyethyl)-N [6]-(3-(trifluoromethyl)phenyl)-9H-purine-2,6-diamine], the CC50 [6] was greater than 200 µM, the “radical scavenging activity (% inhibition of the ABTS absorbance at 734 nm)” value [7] was “not observed” and the “stability towards oxidative stress” value [8] was “stable for days”. The “effect on HA expression” value [9] was “not quite effective”, the “inhibition of viral protein expression” value [10] was 20–26% and 28–45% and the “dpi (days post infection to 80% CPE)” value ([11]; 6i 15 μM) was 6 days. The “dpi (days post infection to 80% CPE)” value ([11]; 6i 30 μM) was 7 days, the “dpi (days post infection to 80% CPE)” value ([11]; 6i 60 μM) was 5 days and the “dpi (days post infection to 80% CPE)” value ([11]; 6i 120 μM) was 5 days and 9 days. The “dpi (days post infection to 80% CPE)” value ([12]; 6i 15 μM) was 8 days, the “dpi (days post infection to 80% CPE)” value ([12]; 6i 30 μM) was 5 days and the “dpi (days post infection to 80% CPE)” value ([12]; 6i 60 μM) was 5 days. For the same molecule, the “dpi (days post infection to 80% CPE)” value ([12]; 6i 120 μM) was 5 days, the “expression of NS5 protein” value [13] was “significantly reduced” and the “expression of NS3 protein” value [13] was “significantly reduced”. The “MCC NS3/NS5 (Manders' colocalization coefficient)” value ([13]; 6i 50 μM, 16 h post infection, untreated control 0.726 ± 0.135) was 0.404 ± 0.106, the “MCC NS5/NS3 (Manders' colocalization coefficient)” value ([13]; 6i 50 μM, 16 h post infection, untreated control 0.752 ± 0.125) was 0.397 ± 0.101 and the IC50 [14] was 500 to 5300 nM.
For `Oc1ccc(Nc2nc(NCCOc3ccccc3)nc3[nH]cnc23)cc1O` [Compound 6j, 4-((2-((2-phenoxyethyl)amino)-9H-purin-6-yl)amino)benzene-1,2-diol], the CC50 [6] was greater than 200 µM.
Molecule `CNc1nc(Nc2cccc(C(=O)O)c2)c2nc[nH]c2n1` [Compound 6l, 3-((2-(methylamino)-9H-purin-6-yl)amino)benzoic acid] has a CC50 [6] greater than 200 µM.
`O=C(O)c1cccc(Nc2nc(NCCOc3ccccc3)nc3[nH]cnc23)c1` [Compound 6m, 3-((2-((2-phenoxyethyl)amino)-9H-purin-6-yl)amino)benzoic acid] showed a CC50 [6] greater than 200 µM.
With `Fc1cccc(NNc2nc(NCCOc3ccccc3)nc3[nH]cnc23)c1` [Compound 10a, 6-(2-(3-fluorophenyl) hydrazinyl)-N-(2-phenoxyethyl)-9H-purin-2-amine] the “radical scavenging activity (% inhibition of the ABTS absorbance at 734 nm)” value [7] was “clear concentration-dependent radical scavenging activity” and the “stability towards oxidative stress” value [8] was “quickly converted into 11a”.
With `Fc1cccc(/N=N/c2nc(NCCOc3ccccc3)nc3[nH]cnc23)c1` [Compound 11a, 6-((3-fluorophenyl)diazenyl)-N-(2-phenoxyethyl)-9H-purin-2-amine] the “radical scavenging activity (% inhibition of the ABTS absorbance at 734 nm)” value [7] was “not observed” and the “stability towards oxidative stress” value [8] was “stable for days”.
In the case of `CCC(CC)COC(=O)[C@H](C)N[P@](=O)(OC[C@H]1O[C@@](C#N)(c2ccc3c(N)ncnn23)[C@H](O)[C@@H]1O)Oc1ccccc1` [RMD], the IC50 [15] is listed as 280 nM.
Molecule `NC(=O)c1ncn([C@@H]2O[C@H](CO)[C@@H](O)[C@H]2O)n1` [Ribavirin, reference compound] has a CC50 [6] greater than 200 µM.
For `CC(C)OC(=O)[C@H](C)N[P@](=O)(OC[C@H]1O[C@@H](n2ccc(=O)[nH]c2=O)[C@](C)(F)[C@@H]1O)Oc1ccccc1` [Sofosbuvir, reference compound], the CC50 [6] was greater than 200 µM, the IC50 [16] was 3.8 µM and the “expression of NS5 protein” value [13] was “significantly reduced”. The “expression of NS3 protein” value [13] was “significantly reduced”.
